ARFGAP1 inhibitor = inhibits rat ARF GTPase activating protein 1; Q62848; Arfgap1-stimulated ARF1 GTP hydrolysis, GDP FP detection; inhibition, % at 16.5 µM; hit rate 0.26% among 360,000;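 active = inhibition above a per-plate limit, mean inhibition of low control wells plus 3 SD, cut at about 25% in these data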
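System: truncated rat Arfgap1 GAP domain / Medium: HEPES-based buffer, pH 7.5 / Also added: N-terminally truncated human ARF1-GTP substrate / Incubation: enzyme reaction 120 min at 25 °C after 20 min preincubation / Measured by: FP of antibody-bound GDP Alexa 633 tracer, ex 620/em 688 nm / Replicates: singlicate, each compound tested once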
Exocytosis inh = blocks lytic granule exocytosis. hit rate 0.66% among 360,000. AID 651702. inhibition, % at 10 µM. TALL-104 LAMP-1 surface exposure, flow cytometry; cells stimulated with thapsigargin and PMA;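 active = inhibition above about 55%, limit read from the data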
NRP1-CendR mod = NRP-1/CendR interaction modulation | O14786 | FAM-RPARPAR peptide binding to NRP-1, fluorescence polarization | inhibition, % at 25 µM | hit rate 0.85% among 360,000 | AID 602438;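 active = inhibition or corrected inhibition above about 18%, plus a signal ratio from 0.5 to 1.5, limit read from the data, passing the limit was not always enough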
Target sequence (O14786 whole entry, looked up): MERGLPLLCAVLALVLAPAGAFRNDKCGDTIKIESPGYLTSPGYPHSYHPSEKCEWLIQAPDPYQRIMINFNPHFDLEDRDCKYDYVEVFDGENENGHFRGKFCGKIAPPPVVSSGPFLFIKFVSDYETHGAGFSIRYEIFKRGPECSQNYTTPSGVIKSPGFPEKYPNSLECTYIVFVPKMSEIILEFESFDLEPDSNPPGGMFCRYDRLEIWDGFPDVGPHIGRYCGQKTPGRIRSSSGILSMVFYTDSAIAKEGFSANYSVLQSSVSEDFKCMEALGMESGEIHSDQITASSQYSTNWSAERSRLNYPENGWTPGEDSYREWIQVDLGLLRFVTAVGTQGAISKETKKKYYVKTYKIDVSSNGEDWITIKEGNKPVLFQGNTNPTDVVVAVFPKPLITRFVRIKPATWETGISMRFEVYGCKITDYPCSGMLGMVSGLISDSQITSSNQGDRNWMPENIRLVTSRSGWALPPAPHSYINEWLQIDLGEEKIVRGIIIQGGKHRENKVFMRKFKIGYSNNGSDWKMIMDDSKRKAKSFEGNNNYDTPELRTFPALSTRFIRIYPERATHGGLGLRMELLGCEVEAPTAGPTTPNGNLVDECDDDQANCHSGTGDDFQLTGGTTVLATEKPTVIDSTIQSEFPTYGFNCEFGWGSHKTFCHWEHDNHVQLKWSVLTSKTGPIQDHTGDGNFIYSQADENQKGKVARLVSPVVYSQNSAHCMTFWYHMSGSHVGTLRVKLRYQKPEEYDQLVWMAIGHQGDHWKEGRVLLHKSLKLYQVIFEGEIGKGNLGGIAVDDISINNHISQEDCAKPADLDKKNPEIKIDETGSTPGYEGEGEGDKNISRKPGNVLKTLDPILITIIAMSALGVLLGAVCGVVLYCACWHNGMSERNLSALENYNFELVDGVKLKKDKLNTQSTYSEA
ASAP1 inh = ASAP1 ArfGAP inhibition | Q9ULH1 | ASAP1-stimulated ARF1 GTP hydrolysis, GDP FP detection | inhibition, % at 16.5 µM | hit rate 0.19% among 360,000; in the data active = inhibition above about 25%
V-ATPase pHluor = alters yeast V-ATPase proton transport. S. cerevisiae, pHLuorin cytosolic pH fluorescence. response, % at 10 µM. hit rate 0.37% among 350,000; in the data active = response mostly above about 7.3%, no sharp cut-off; inactive = mostly below about 5.4%; also: actives read high
Large screens that a line does not name were inactive. The list is not random: actives were taken first. Their share in the collection is about 2.2%.

CCOC(=O)c1cccc(N2CC3CNC(=O)C2(C(=O)OC)N3C)c1 (configuration not stated)	NRP1-CendR mod 20.9
Clc1ccc(N=c2ssnc2Cl)nc1	Exocytosis inh 87
CCOC(=O)C(NC(=O)CC(C)C)(Nc1sc(C)c(CC)c1C#N)C(F)(F)F (configuration not stated)	NRP1-CendR mod 24
C=C1CCN([C@@H](CC(C)C)C(=O)NCCC(C)C)S(=O)(=O)c2ccccc21	NRP1-CendR mod 24
COc1ccc(CC2(CO)CCN(Cc3cccc(OC)c3OC)CC2)cc1	V-ATPase pHluor 15
COc1ccc(-n2c(C)cc(C(=O)Cn3nc(C(=O)O)c4ccccc4c3=O)c2C)cc1	NRP1-CendR mod 30
COc1ccc(OC)c(/C=C2\Oc3cc(OCC(=O)N4CC(O)C[C@H]4C(=O)O)ccc3C2=O)c1 (some centres not stated)	none
CCOC(=O)c1sc(=S)n(-c2ccc(Cl)cc2)c1C	none
O=C(C(=O)N1CCN(S(=O)(=O)c2ccc(C(F)(F)F)cc2)CC1)c1cccc(C(F)(F)F)c1	none (no result: Exocytosis inh, NRP1-CendR mod, V-ATPase pHluor)
N#C/C(=C\c1c(Oc2ccc(Cl)cc2)nc2ccccn2c1=O)C(=O)NC1CCS(=O)(=O)C1 (configuration not stated)	none
CN(C)S(=O)(=O)c1ccc(C(=O)Nc2ccc(Cl)cc2)cc1	none
CCO[C@@H]1OC(C(=O)NCc2ccccc2)=C[C@H](c2ccc(Br)cc2)[C@H]1CCCO	NRP1-CendR mod 24.2
CN1CCN(S(=O)(=O)c2ccc(N3CCc4ccccc4C3)nc2)CC1	NRP1-CendR mod 21.4
CCOc1ccc(-n2c(Cc3cc(=O)[nH]c(=O)[nH]3)nnc2SC(C)C)cc1	NRP1-CendR mod 38
Cc1cc2cc(CNC(=O)c3cccc([N+](=O)[O-])c3)ccc2n1C	none
C=CCN1c2ccccc2[C@]23C[C@@H](C(=O)OC)N(C(=O)C4CCC4)C2=NC(C(=O)OC)=C(C(=O)OC)[C@H]13	NRP1-CendR mod 25.4
COc1ccccc1Nc1nc2ccc(C)cc2cc1C#N	NRP1-CendR mod 29
COc1ccc(CCNc2oc(COc3ccc(Br)cc3)nc2C#N)cc1OC	V-ATPase pHluor 10.0
CCOc1ccc(NC(=O)COC(=O)Cn2cnc3ccccc32)cc1	none
Cc1ccccc1Nc1nc(N)nc(COC(=O)CC2CC3CCC2C3)n1 (configuration not stated)	NRP1-CendR mod 27
C=C1CCN([C@@H](Cc2ccccc2)C(=O)Nc2ccc(OC)cc2)S(=O)(=O)c2ccccc21	NRP1-CendR mod 27
Nc1ccc(S(=O)(=O)c2cc(O)c3ccccc3c2O)cc1	Exocytosis inh 88
Cc1ccc(NC(=O)c2ccco2)c(NC(=O)c2ccc(Cl)cc2)c1	none
CCCCOCC1CN(CCCC)S(=O)(=O)c2c(Oc3ccc(SC)c(C)c3)cccc2O1 (configuration not stated)	none (no result: Exocytosis inh, NRP1-CendR mod, V-ATPase pHluor)
C=CCNc1cccc2c1S(=O)(=O)N[C@H](C)CO2	none (no result: Exocytosis inh, NRP1-CendR mod, V-ATPase pHluor)
CN(c1ccc(OCC(=O)OCC(=O)Nc2ccc([N+](=O)[O-])cc2)cc1)S(=O)(=O)c1cccs1	NRP1-CendR mod 32
CC(Sc1nnnn1C)C(=O)Nc1ncc(Cl)cc1Cl (configuration not stated)	none
CCOc1ccc(N(CC(=O)NC2CCCCCC2)S(=O)(=O)c2ccccc2)cc1	none
Cc1cc(C(=O)CN2C(=O)C3CC=CCC3C2=O)c(C)n1-c1ccccc1 (configuration not stated)	NRP1-CendR mod 29
Cc1cccc(CCN2CCN=C2Nc2ccccc2)c1	NRP1-CendR mod 27
CCOC(=O)CC(=O)Nc1ncnc2c1C(c1ccccc1)c1c(ccc3ccccc13)O2 (configuration not stated)	NRP1-CendR mod 24
O=C1c2c(O)cccc2C(C2OC(CO)[C@@H](O)[C@H](O)[C@H]2O)c2cc(CO)cc(O)c21 (some centres not stated)	NRP1-CendR mod 37
CC(=O)Nc1ccc(C(=O)OCC(=O)N2CCC(Cc3ccccc3)CC2)cc1	none
NC(=S)N/N=C1\CCSc2ccc(Cl)cc21	Exocytosis inh 73
CCCC(C)NC(=O)Cc1ccccc1 (configuration not stated)	none
COCCN(Cc1ccc(C)cc1)C(=O)[C@H]1O[C@@H](n2cnc(C(N)=O)n2)[C@H](O)[C@@H]1O	none (no result: Exocytosis inh, NRP1-CendR mod, V-ATPase pHluor)
